Each structure is given as a SMILES string.

In data set [1] the target is T1, Alpha-1D adrenergic receptor (Homo sapiens, UniProt P25100).
T1 sequence (P25100 whole entry): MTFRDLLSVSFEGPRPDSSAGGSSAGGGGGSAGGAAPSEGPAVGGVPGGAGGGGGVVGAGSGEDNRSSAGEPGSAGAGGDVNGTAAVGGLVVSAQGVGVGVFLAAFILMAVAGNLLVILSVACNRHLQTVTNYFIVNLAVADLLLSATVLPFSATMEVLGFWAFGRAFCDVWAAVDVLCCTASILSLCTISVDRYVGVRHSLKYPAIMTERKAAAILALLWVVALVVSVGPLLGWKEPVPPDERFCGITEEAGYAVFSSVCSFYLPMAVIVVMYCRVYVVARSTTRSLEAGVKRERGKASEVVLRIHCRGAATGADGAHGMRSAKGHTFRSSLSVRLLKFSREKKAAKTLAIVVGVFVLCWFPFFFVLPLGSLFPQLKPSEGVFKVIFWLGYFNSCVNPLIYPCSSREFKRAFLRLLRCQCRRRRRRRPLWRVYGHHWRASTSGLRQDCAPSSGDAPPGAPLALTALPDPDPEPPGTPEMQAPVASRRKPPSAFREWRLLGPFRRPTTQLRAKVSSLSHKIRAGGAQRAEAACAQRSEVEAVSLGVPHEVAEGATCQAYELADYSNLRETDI
The data set can be described thus: Displacement of 7-methoxy-[3H]-prazosin from human alpha1D-adrenoreceptor expressed in CHOK1 cell membranes after 60 mins by TopCount liquid scintillation counting method. Summed up: (§1)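 Membranes (10 µg protein per receptor subtype) incubated with 2.5 nmol/L 7-methoxy-[3H]-prazosin and test compound at 12 concentrations. Buffer: 50 mmol/L Tris-HCl pH 7.5, 10 mmol/L MgCl2, 5 mmol/L EDTA, 0.5% BSA. Incubated 60 min at room temperature, then filtered on GF/C and washed with Tris-HCl. Nonspecific binding set with 10 µmol/L phentolamine. IC50 from logistic regression; Ki = IC50/(1 + [ligand]/Kd).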

Data set [2] deals with T2, Alpha-1B adrenergic receptor (Homo sapiens, UniProt P35368).
T2 sequence (P35368 whole entry): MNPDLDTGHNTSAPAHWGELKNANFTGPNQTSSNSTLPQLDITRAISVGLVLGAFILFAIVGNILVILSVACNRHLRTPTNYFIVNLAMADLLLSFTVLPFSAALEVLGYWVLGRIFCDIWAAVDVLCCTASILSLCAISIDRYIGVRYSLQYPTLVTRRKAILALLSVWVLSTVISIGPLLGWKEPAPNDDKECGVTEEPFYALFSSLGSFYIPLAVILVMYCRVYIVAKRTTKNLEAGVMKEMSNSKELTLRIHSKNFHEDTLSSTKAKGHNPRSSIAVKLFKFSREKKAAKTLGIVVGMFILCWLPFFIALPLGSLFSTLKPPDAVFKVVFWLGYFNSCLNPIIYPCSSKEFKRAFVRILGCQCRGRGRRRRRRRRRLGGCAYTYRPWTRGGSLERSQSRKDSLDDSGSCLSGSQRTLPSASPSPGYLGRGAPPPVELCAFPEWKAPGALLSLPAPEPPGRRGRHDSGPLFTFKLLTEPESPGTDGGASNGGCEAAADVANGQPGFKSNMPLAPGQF
The data set can be described thus: Displacement of 7-methoxy-[3H]-prazosin from human alpha1B-adrenoreceptor expressed in CHOK1 cell membranes after 60 mins by TopCount liquid scintillation counting method. Summed up:
as §1

The target of data set [3] is T3, Alpha-1A adrenergic receptor (Homo sapiens, UniProt P35348).
T3 sequence (P35348 whole entry): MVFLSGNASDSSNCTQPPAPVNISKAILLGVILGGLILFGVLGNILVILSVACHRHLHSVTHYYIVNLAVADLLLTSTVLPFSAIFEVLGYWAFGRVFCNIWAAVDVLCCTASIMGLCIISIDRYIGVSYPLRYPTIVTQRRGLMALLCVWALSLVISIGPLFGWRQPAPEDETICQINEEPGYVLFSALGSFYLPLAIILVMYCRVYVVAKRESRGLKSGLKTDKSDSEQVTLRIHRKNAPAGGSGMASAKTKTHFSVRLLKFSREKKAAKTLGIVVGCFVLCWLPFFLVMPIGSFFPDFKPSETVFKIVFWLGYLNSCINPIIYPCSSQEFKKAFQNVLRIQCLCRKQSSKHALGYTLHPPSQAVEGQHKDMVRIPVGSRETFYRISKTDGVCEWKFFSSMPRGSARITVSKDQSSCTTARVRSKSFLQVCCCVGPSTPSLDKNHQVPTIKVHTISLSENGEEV
The data set can be described thus: Displacement of 7-methoxy-[3H]-prazosin from human alpha1A-adrenoreceptor expressed in CHOK1 cell membranes after 60 mins by TopCount liquid scintillation counting method. Summed up:
as §1

For data set [4], the species on record is Homo sapiens. The data set can be described thus: Selectivity ratio of Ki for human alpha1A-adrenoreceptor to Ki for human alpha1D-adrenoreceptor.
The species entered for data set [5] is Homo sapiens. The data set can be described thus: Selectivity ratio of Ki for human alpha1B-adrenoreceptor to Ki for human alpha1D-adrenoreceptor.
Data set [6] deals with T4, Alpha-1D adrenergic receptor (Rattus norvegicus) (UniProt P23944).
T4 sequence (whole entry): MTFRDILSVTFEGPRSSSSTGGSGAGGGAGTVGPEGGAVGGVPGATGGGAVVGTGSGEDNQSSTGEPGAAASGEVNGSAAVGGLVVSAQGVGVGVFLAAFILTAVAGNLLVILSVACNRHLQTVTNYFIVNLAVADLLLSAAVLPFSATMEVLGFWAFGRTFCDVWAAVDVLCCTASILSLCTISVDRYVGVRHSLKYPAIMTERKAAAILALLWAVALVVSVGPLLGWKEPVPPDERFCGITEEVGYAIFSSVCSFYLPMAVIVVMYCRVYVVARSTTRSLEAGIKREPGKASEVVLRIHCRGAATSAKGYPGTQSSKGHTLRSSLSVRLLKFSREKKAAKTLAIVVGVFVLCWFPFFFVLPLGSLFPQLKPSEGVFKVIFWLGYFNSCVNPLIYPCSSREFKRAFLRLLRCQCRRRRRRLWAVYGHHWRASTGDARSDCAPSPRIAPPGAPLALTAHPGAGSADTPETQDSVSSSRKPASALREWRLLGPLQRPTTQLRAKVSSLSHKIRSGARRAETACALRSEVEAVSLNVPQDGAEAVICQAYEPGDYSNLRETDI
Description: Antagonist activity at alpha1D-adrenoreceptor in Wistar rat bladder strips assessed as relaxation of PHE-induced contractile response after 30 mins. The class given is functional.

The target of a further data set is CYP3A4 (Homo sapiens, UniProt P08684). The data set can be described thus: Inhibition of human microsomal CYP3A4 at 10 uM after 10 mins by LC-MS/MS analysis relative to control. The following applies: microsomes. It counts as ADME. The gist of the method:
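Reversible inhibition test. Midazolam substrate incubated with 0.1 mg/mL human liver microsomes and 10 µM test compound for 10 min at 37 °C. Stopped with acetonitrile/water.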

Chain of CYP3A4 (P08684 whole entry): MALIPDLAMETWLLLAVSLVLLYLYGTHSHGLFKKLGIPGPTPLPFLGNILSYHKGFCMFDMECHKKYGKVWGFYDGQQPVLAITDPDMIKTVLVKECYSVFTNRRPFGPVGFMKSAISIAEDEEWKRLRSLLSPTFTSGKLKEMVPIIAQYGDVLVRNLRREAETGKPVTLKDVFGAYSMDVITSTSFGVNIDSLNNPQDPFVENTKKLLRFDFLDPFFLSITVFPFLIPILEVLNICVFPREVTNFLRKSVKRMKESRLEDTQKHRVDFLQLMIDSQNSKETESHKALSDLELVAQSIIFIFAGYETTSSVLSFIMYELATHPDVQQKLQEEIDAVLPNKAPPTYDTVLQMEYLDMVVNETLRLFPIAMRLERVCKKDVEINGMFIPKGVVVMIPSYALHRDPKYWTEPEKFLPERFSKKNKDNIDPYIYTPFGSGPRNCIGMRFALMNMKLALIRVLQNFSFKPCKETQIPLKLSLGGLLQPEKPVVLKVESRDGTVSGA

As a reminder, the Ki is the equilibrium dissociation constant of an inhibitor or competing ligand from its target. By IC30 is commonly meant the point of the concentration-response curve where the effect stands at 30%. Consider `CS(=O)(=O)c1ccc(Cl)cc1CNCCOc1cc(F)ccc1Cl`, for which the inhibitory constant (Ki) was determined as 17 nM in data set [1], 1100 nM in data set [2] and 1800 nM in data set [3]. Further, the results for the Ratio Ki in the data set filed under Homo sapiens [4] and in the data set filed under Homo sapiens [5] were 110 and 65, respectively. Further, the concentration for an effect of 30% (IC30) in data set [6] amounted to 250 nM.
Broadly, the inhibition is the share of the control response that was lost under treatment. Read a high inhibition as a strong effect. In the case of `NC(=O)c1ccc2c(c1)C(NCCOc1cc(F)ccc1F)CCS2(=O)=O` (stereo unspecified), the Ki in data set [1] turned out to be 86 nM. The inhibition at 10 min, 10 µM against CYP3A4 is 12.5%.
`COc1ccc2c(c1)S(=O)(=O)CCC2NCCOc1cc(F)ccc1F` (stereo unspecified): the Ki in data set [1] stood at 38 nM. In addition, on CYP3A4, the inhibition at 10 min, 10 µM came to 34.3%.
Regarding `O=S1(=O)CC(NCCOc2cc(F)ccc2Cl)c2ccccc21` (stereo unspecified), the inhibitory constant (Ki) was greater than 94 nM in data set [1], greater than 120 nM in data set [2] and greater than 270 nM in data set [3].
The like results for `Fc1ccc(Cl)c(OCCNCc2cccc(Cl)c2)c1` were, in that order, 65 nM, greater than 120 nM and greater than 270 nM.
`O=S1(=O)CCC(NCCOc2cc(F)ccc2F)c2ccccc21` (stereo unspecified) registered an inhibitory constant (Ki) in data set [1] of 17 nM. On CYP3A4, the inhibition at 10 min, 10 µM was 26.5%.
Regarding `CS(=O)(=O)c1ccccc1CNCCOc1cc(F)ccc1Cl`, the Ki in data set [1] was 4.3 nM; in data set [2], greater than 120 nM; in data set [3] it was greater than 270 nM. For the same compound, the IC30 in data set [6] was found to be 140 nM.
Take `O=S1(=O)CCC(NCCOc2cc(F)ccc2Cl)c2ccccc21` (stereo unspecified): the Ki is 3.9 nM in data set [1], greater than 120 nM in data set [2] and greater than 270 nM in data set [3]. The 30% effect concentration (IC30) in data set [6] turned out to be 54 nM. In addition, the inhibition at 10 min, 10 µM at CYP3A4 worked out at 52.3%.
Consider `CNc1ccc2c(c1)[C@@H](NCCOc1cc(F)ccc1F)CCS2(=O)=O`, for which the Ki in data set [1] turned out to be 0.3 nM; in data set [2] it was 150 nM; in data set [3], 130 nM. Moreover, the Ratio Ki amounted to 430 in the data set filed under Homo sapiens [4] and 500 in the data set filed under Homo sapiens [5]. Moreover, in data set [6], the IC30 was 5.5 nM. The inhibition at 10 min, 10 µM against CYP3A4 came out at 20.7%.
Take `COc1cccc2c1S(=O)(=O)CCC2NCCOc1cc(F)ccc1F` (stereo unspecified): in data set [1], affinity was put at a Ki of 170 nM. The compound also gave an inhibition at 10 min, 10 µM against CYP3A4 of 17.1%.
For `CNc1ccc2c(c1)C(NCCOc1cc(F)ccc1F)CCS2(=O)=O` (stereo unspecified), the inhibition constant Ki in data set [1] amounted to 0.85 nM; in data set [2], 430 nM; in data set [3], 350 nM. Moreover, the Ratio Ki in the data set filed under Homo sapiens [4] was 410; in the data set listed under Homo sapiens [5], 510. Moreover, in data set [6], the IC30 turned out to be 80 nM. Besides, at CYP3A4, the inhibition at 10 min, 10 µM turned out to be 26.1%.
For the compound `O=S1(=O)CCC(NCCOc2cc(F)ccc2F)c2cc(F)ccc21` (stereo unspecified), the Ki in data set [1] worked out at 12 nM. The same compound had an inhibition at 10 min, 10 µM on CYP3A4 of 23.1%.
As for `CNc1ccc2c(c1)[C@H](NCCOc1cc(F)ccc1F)CCS2(=O)=O`, the inhibition constant (Ki) was 62 nM in data set [1], greater than 1200 nM in data set [2] and 1200 nM in data set [3]. The Ratio Ki in the data set filed under Homo sapiens [4] was 19; in the data set filed under Homo sapiens [5] it was greater than 20. On CYP3A4, this compound gave an inhibition at 10 min, 10 µM of 26.7%.
`COc1cccc2c1C(NCCOc1cc(F)ccc1F)CCS2(=O)=O` (stereo unspecified) had a Ki in data set [1] of 9.5 nM. In addition, on CYP3A4, the inhibition at 10 min, 10 µM stood at 28.6%.
For `CS(=O)(=O)c1ccccc1CCCNCCOc1cc(F)ccc1Cl`, the figures for the Ki in data set [1], in data set [2] and in data set [3] were 9.1 nM, 44 nM and 50 nM, respectively.
The matching figures for `CC(NCCOc1cc(F)ccc1Cl)c1ccccc1S(C)(=O)=O` (stereo unspecified): greater than 94 nM, greater than 120 nM and greater than 270 nM.
`COc1ccc2c(c1)C(NCCOc1cc(F)ccc1F)CCS2(=O)=O` (stereo unspecified) came in with an inhibition constant (Ki) in data set [1] of 1.5 nM. The same compound gave an inhibition at 10 min, 10 µM against CYP3A4 of 22.7%.
As to `CS(=O)(=O)c1ccccc1CCNCCOc1cc(F)ccc1Cl`, the inhibition constant Ki in data set [1] was 8.6 nM; in data set [2], 30 nM; in data set [3] it was 150 nM.
On to `CS(=O)(=O)c1ccc2c(c1)C(NCCOc1cc(F)ccc1F)CCS2(=O)=O` (stereo unspecified), for which, in data set [1], the Ki was determined as 310 nM. Also, the inhibition at 10 min, 10 µM on CYP3A4 came out at 5.2%.

(Values after ChEMBL document CHEMBL4190310, “Identification of 3,4-dihydro-2H-thiochromene 1,1-dioxide derivatives with a phenoxyethylamine group as highly potent and selective α1D adrenoceptor antagonists” (Eur J Med Chem, 2017).)
